Source: ChEMBL document CHEMBL1131621, “Synthesis and activity of dipeptides, linked to targeting ligands, as specific NK cell enhancers” (1998)
The source made the active and inactive calls. The rule behind the calls is not given here. Where a SMILES comes first, the peptide text is derived from it. [ ]: non-standard residue; d: D form.

Tests used:
Mus musculus [1] = organism: Mus musculus; test: Peak or the range of peak activity relative to positive IL 2 control; Range 10e-12-10e-6; format: functional
Outline: (§1)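 Spleens from female C57BL/6 (H-2b) mice, 6–8 weeks old, homogenized in RPMI 1640 with 10% FCS and 2 mM L-glutamine. Mononuclear cells isolated on a Lympholyte M gradient (800g, 20 min), washed in PBS, viability checked by trypan blue. 5×10^5 splenocytes with compound incubated 4 h with 5×10^3 51Cr-labelled YAC-1 cells; % specific lysis from released chromium. Compounds tested at 10^-4–10^-12 M. Peak activity scored relative to IL 2 (100%) in 20% bands. Actives run 2–5 times, inactives once.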

[2] = In vitro Natural Killer cell activity (Activation of murine splenocyte NK cells by its ability to lyze YAC-1 target cells in chromium release assay) relative to interleukin 2 at 10E-4 to 10E-12 M conc; Range […]; format: functional, Mus musculus; outline: as §1
[3] = In vitro Natural Killer cell activity (Activation of murine splenocyte NK cells by its ability to lyze YAC-1 target cells in chromium release assay) relative to interleukin 2 at 10E-4 to 10E-12 M conc; Range 41-60%; format: functional, Mus musculus; outline: as §1
[4] = In vitro Natural Killer cell activity (Activation of murine splenocyte NK cells by its ability to lyze YAC-1 target cells in chromium release assay) relative to interleukin 2 at 10E-4 to 10E-12 M conc; Range 21-40%; format: functional, Mus musculus; outline: as §1
Mus musculus [5] = organism: Mus musculus; test: Peak or the range of peak activity relative to positive IL 2 control; Range 10e-12-10e-4; format: functional; outline: as §1
[6] = In vitro Natural Killer cell activity (Activation of murine splenocyte NK cells by its ability to lyze YAC-1 target cells in chromium release assay) relative to interleukin 2 at 10E-4 to 10E-12 M conc.; format: functional, Mus musculus; outline: as §1
[7] = In vitro Natural Killer cell activity (Activation of murine splenocyte NK cells by its ability to lyze YAC-1 target cells in chromium release assay) relative to interleukin 2; Range 0-20%; format: functional, Mus musculus; outline: as §1
Mus musculus [8] = organism: Mus musculus; test: The compound was tested in vitro for T cell proliferation (PHA, ConA) against murine splenocytes; No effect; format: functional
Mus musculus [9] = test: Antimetastatic effect in lungs of C57BL/6 mice injected iv on day 0 with 250000 B16 melanoma cells and a dose of 50 mg/kg of compound in exp 2; format: functional, Lung
Outline: (§2)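 Female C57BL/6 mice, 6–8 weeks old, given 2.5×10^5 B16F10 melanoma cells iv on day 0. Sacrifice on day 24; lungs fixed and surface tumour colonies counted. Mean ± SEM; n = 8 in exp 1, n = 4 in exp 2.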

Mus musculus [10] = organism: Mus musculus; test: In vitro for cytotoxic T lymphocyte activity against murine splenocytes; Range 21-40% of IL 2; format: functional
Mus musculus [11] = organism: Mus musculus; test: The compound was tested in vitro for phagocytotic activity against murine whole blood; No effect; format: functional
Mus musculus [12] = test: Antimetastatic effect in lungs of C57BL/6 mice injected iv on day 0 with 250000 B16 melanoma cells and a dose of 0 mg/kg of compound in exp 1; format: functional, Lung; outline: as §2
Mus musculus [13] = test: Antimetastatic effect in lungs of C57BL/6 mice injected iv on day 0 with 250000 B16 melanoma cells and a dose of 25 mg/kg of compound in exp 1; format: functional, Lung; outline: as §2
[14] = In vitro Natural Killer cell activity (Activation of murine splenocyte NK cells by its ability to lyze YAC-1 target cells in chromium release assay) relative to interleukin 2 at 10E-4 to […] conc; Range 101-120%; format: functional, Mus musculus; outline: as §1
Mus musculus [15] = test: Antimetastatic effect in lungs of C57BL/6 mice injected iv on day 0 with 250000 B16 melanoma cells and a dose of 25 mg/kg of compound in exp 2; format: functional, Lung; outline: as §2
Mus musculus [16] = organism: Mus musculus; test: The compound was tested in vitro for B cell proliferation (PWM, LPS) against murine splenocytes; No effect; format: functional
Homo sapiens [17] = organism: Homo sapiens; test: Iin vitro NK cell cytolytic activity (K 562 target) using human PBML; Range 81-100%; format: functional
Outline: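 PBML isolated from heparinized human blood by Ficoll-Hypaque density gradient centrifugation. For the NK assay (K562 targets), activity is scored relative to an IL 2 control.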

Mus musculus [18] = organism: Mus musculus; test: Peak or the range of peak activity relative to positive IL 2 control; Range 10e-12-10e-7; format: functional; outline: as §1
Mus musculus [19] = organism: Mus musculus; test: The compound was tested in vitro for mixed lymphocyte reaction against murine splenocytes; No effect; format: functional
Mus musculus [20] = organism: Mus musculus; test: The compound was tested in vitro for respiratory burst against murine whole blood; No effect; format: functional
Mus musculus [21] = test: Antimetastatic effect in lungs of C57BL/6 mice injected iv on day 0 with 250000 B16 melanoma cells and a dose of 0 mg/kg of compound in exp 2; format: functional, Lung; outline: as §2
Homo sapiens [22] = organism: Homo sapiens; test: The compound was tested in vitro for phagocytotic activity against human PBML; No effect; format: functional
Homo sapiens [23] = organism: Homo sapiens; test: The compound was tested in vitro for respiratory burst against human PBML; No effect; format: functional
[24] = In vitro Natural Killer cell activity (Activation of murine splenocyte NK cells by its ability to lyze YAC-1 target cells in chromium release assay) relative to interleukin 2 at 10E-8 to 10E-12 M conc; Range 41-60%; format: functional, Mus musculus; outline: as §1
[25] = In vitro Natural Killer cell activity (Activation of murine splenocyte NK cells by its ability to lyze YAC-1 target cells in chromium release assay) relative to interleukin 2 at 10E-4 to 10E-12 M conc; Range 81-100%; format: functional, Mus musculus; outline: as §1
Mus musculus [26] = organism: Mus musculus; test: Peak or the range of peak activity relative to positive IL 2 control; Range 10e-8-10e-4; format: functional; outline: as §1
[27] = In vitro Natural Killer cell activity (Activation of murine splenocyte NK cells by its ability to lyze YAC-1 target cells in chromium release assay) relative to interleukin 2 at 10e-4; Range 101-120%
[28] = In vitro Natural Killer cell activity (Activation of murine splenocyte NK cells by its ability to lyze YAC-1 target cells in chromium release assay) relative to interleukin 2 at 10E-6 to 10E-12 M conc; Range 21-40%; format: functional, Mus musculus; outline: as §1

Work on `CC1OC(OCCCCCCn2cnc3c(N(C)C)ncnc32)C(O)C(O)C1O` (configuration not stated) yielded a Concentration (Mus musculus [1]) of 10 pM and a Stimulation [2] of 81%.
`CC1OC(OCCCCCCNC(=O)[C@H](CCC(=O)O)NC(=O)[C@H](C)N)C(O)C(O)C1O` (some centres not stated) gave a Stimulation [3] of 41%.
In the case of `CC1OC(OCCCCCCNC(=O)[C@H](CCCCNC(=O)[C@H](CCC(N)=O)NC(=O)[C@@H](C)N)NC(=O)[C@H](CCC(N)=O)NC(=O)[C@@H](C)N)C(O)C(O)C1O` (some centres not stated), the Stimulation [4] is reported as 21%.
Work on `CC1OC(OCCCCCCNC(=O)[C@H](CCC(N)=O)NC(=O)[C@H](N)C(C)C)C(O)C(O)C1O` (some centres not stated) yielded a Stimulation [3] of 41% and a Concentration (Mus musculus [5]) of 10 pM.
`CC1OC(OCCCCCCNC(=O)CNC(=O)[C@@H](C)N)C(O)C(O)C1O` (some centres not stated) gave a Stimulation [6] of 0%.
Work on `CC(C(=O)OCCCCCn1cnc2c(N(C)C)ncnc21)[C@H](C)CCCN=C(N)N` (some centres not stated) yielded a Stimulation [6] of 0%.
For `C[C@@H](N)C(=O)N[C@@H](CCC(N)=O)C(=O)NCCCCCCCl`, the Stimulation [7] was 0%.
Work on `CC(=O)N[C@@H](CCC(N)=O)C(=O)NCCCCCCOC1OC(C)C(O)C(O)C1O` (some centres not stated) yielded a Stimulation [6] of 0%.
In the case of `CC1OC(OCCCCCCNC(=O)[C@H](CCC(N)=O)NC(=O)[C@@H](C)N)C(O)C(O)C1O` (some centres not stated), the Activity (Mus musculus [8]) is reported as “inactive”, the “No. of lung colonies” value (Mus musculus [9]) is reported as 60 and the Activity (Mus musculus [10]) is reported as 21%. The Activity (Mus musculus [11]) was “inactive”, the “No. of lung colonies” value (Mus musculus [12]) was 142 and the “No. of lung colonies” value (Mus musculus [13]) was 109. For the same compound, the Stimulation [14] was 101%, the “No. of lung colonies” value (Mus musculus [15]) was 86 and the Activity (Mus musculus [16]) was “inactive”. The Activity (Homo sapiens [17]) was 81%, the Concentration (Mus musculus [18]) was 10 pM and the Activity (Mus musculus [19]) was “inactive”. The Activity (Mus musculus [20]) was “inactive”, the “No. of lung colonies” value (Mus musculus [21]) was 101 and the Activity (Homo sapiens [22]) was “inactive”. For the same compound, the Activity (Homo sapiens [23]) was “inactive”.
Compound `C[C@@H](N)C(=O)N[C@@H](CCC(N)=O)C(=O)O` (H-[dA]-Gln-OH) has a Stimulation [7] of 0%.
`C=CCn1c(=O)n([C@@H]2O[C@H](CO)[C@@H](O)[C@H]2O)c2nc(N)[nH]c(=O)c21` [LOXORIBINE] gave a Stimulation [6] of 0%.
With `C[C@H](N)C(=O)N[C@H](CCC(N)=O)C(=O)NCCCCCCO` the Stimulation [24] was 41%.
Work on `C[C@@H](N)C(=O)N[C@@H](CCC(N)=O)C(=O)NCCCCCCO` yielded a Stimulation [25] of 101%.
Work on `CC1OC(OCCCCCCNC(=O)[C@@H](N)CCC(N)=O)C(O)C(O)C1O` (some centres not stated) yielded a Stimulation [4] of 21% and a Concentration (Mus musculus [26]) of 100 nM.
`CC1OC(OCCCCCCNC(=O)[C@@H]2CCC(=O)N2)C(O)C(O)C1O` (some centres not stated) showed a Stimulation [6] of 0%.
Compound `CC1OC(OCCCCCCNC(=O)[C@H](CC(N)=O)NC(=O)[C@@H](C)N)C(O)C(O)C1O` (some centres not stated) has a Stimulation [6] of 0%.
For `NC(=O)CC[C@H](N)C(=O)NCCCCCCO`, the Stimulation [7] was 0%.
In the case of `C[C@@H](N)C(=O)N[C@@H](CCC(N)=O)C(=O)NCCCCCCN`, the Stimulation [27] is reported as 101%.
In the case of `CC[C@H](C)[C@H](N)C(=O)N1CCC[C@H]1C(=O)NCCCCCCO`, the Stimulation [28] is reported as 21%.
